# Assay results as given in ChEMBL document CHEMBL1287652, “QSAR modeling, synthesis and bioassay of diverse leukemia RPMI-8226 cell line active agents” (2010).
# Experiment: Antitumor activity against human […] cells at 10 uM after 48 hrs by sulforhodamine B assay relative to control
# Type: functional
# Procedure, shortened: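 NCI panel lines were grown in RPMI-1640 with 5% FBS and 2 mM L-glutamine and seeded at 5000–40,000 cells/well according to doubling time. After 24 h at 37 °C, 5% CO2, one dose from a DMSO stock was added for 48 h. Cells were TCA-fixed (10% final adherent, 16% suspension), SRB-stained and read at 515 nm. Percent growth is relative to untreated control.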
row,Compound,inhibition at 10 µM
1,[3H]N1C(=O)[C@@]2(c3ccccc31)N(C)C[C@@H](c1ccc(OC)cc1)[C@@]21Cc2ccccc2C1=O,33.2%
2,[3H]C([3H])([3H])N1C(=O)[C@@]2(c3ccccc31)N(C)C[C@@H](c1ccc(OC)cc1)[C@@]21Cc2ccccc2C1=O,82.3%
3,[3H]N1C(=O)[C@@]2(c3ccccc31)N(C)C[C@@H](c1cccs1)[C@@]21Cc2ccccc2C1=O,10.9%
4,[3H]C([3H])([3H])N1C(=O)[C@@]2(c3ccccc31)N(C)C[C@@H](c1cccs1)[C@@]21Cc2ccccc2C1=O,12.1%
5,[3H]N1C(=O)[C@@]2(c3ccccc31)N(C)C[C@@H](c1ccc(Cl)cc1)[C@@]21Cc2ccccc2C1=O,63.4%
6,[3H]C([3H])([3H])N1C(=O)[C@@]2(c3ccccc31)N(C)C[C@@H](c1ccc(Cl)cc1)[C@@]21Cc2ccccc2C1=O,86.6%
7,O=C(N/C(=C\c1ccccc1OCCOc1ccccc1/C=C(\NC(=O)c1ccccc1)C(=O)N1CCCCC1)C(=O)N1CCCCC1)c1ccccc1,18.3%
8,O=C(N/C(=C\c1ccccc1OCCOc1ccccc1/C=C(\NC(=O)c1ccccc1)C(=O)N1CCOCC1)C(=O)N1CCOCC1)c1ccccc1,9.15%
9,CN1CCN(C(=O)/C(=C/c2ccccc2OCCOc2ccccc2/C=C(\NC(=O)c2ccccc2)C(=O)N2CCN(C)CC2)NC(=O)c2ccccc2)CC1,14.7%
10,O=C(Nc1ccc(Cl)cc1)/C(=C/c1ccccc1OCCOc1ccccc1/C=C(\NC(=O)c1ccccc1)C(=O)Nc1ccc(Cl)cc1)NC(=O)c1ccccc1,6.03%
11,CN1C/C(=C\c2ccc(Cl)cc2)C(=O)[C@@]2(C1)[C@H](c1ccc(Cl)cc1)CN(C)[C@]21C(=O)Nc2ccccc21,61.5%
12,CN1C/C(=C\c2ccc(Cl)cc2)C(=O)[C@@]2(C1)[C@H](c1ccc(Cl)cc1)CN(C)[C@]21C(=O)N(C)c2ccccc21,62%
13,COc1ccc([C@@H]2C(c3ccccc3)=NN(c3cccc(Cl)c3)[C@]23CCSc2ccccc2C3=O)cc1,34.3%
14,O=C1c2ccccc2SCC[C@@]12[C@H](c1cccs1)C(c1ccccc1)=NN2c1cccc(Cl)c1,29.8%
15,COc1ccc(/C=C2\CN(C)C[C@]3(C2=O)[C@H](c2ccc(OC)cc2)CN(C)[C@]32C(=O)Nc3ccccc32)cc1,79.3%
16,O=C(Nc1ccccc1)c1c(-c2ccc(Cl)cc2)cc(-c2ccccc2)nc1N1CCCCC1,13%
17,Cc1ccc(NC(=O)c2c(-c3ccc(Cl)cc3)cc(-c3ccccc3)nc2N2CCCCC2)cc1,24%

row,Compound,inhibition at 10 µM
1,O=C1c2ccccc2SCC[C@@]12[C@H](c1ccc(Cl)cc1)C(c1ccccc1)=NN2c1cccc(Cl)c1,33.2%
2,O=C(Nc1ccccc1)c1c(-c2ccc(Cl)cc2)cc(-c2ccccc2)nc1N1CCOCC1,51%
3,Cc1ccc(NC(=O)c2c(-c3ccc(Cl)cc3)cc(-c3ccccc3)nc2N2CCOCC2)cc1,39%
4,Nc1nc(-c2ccccc2)cc(-c2ccc(Cl)cc2)c1C(=O)Nc1ccccc1,46%
5,Cc1ccc(NC(=O)c2c(-c3ccc(Cl)cc3)cc(-c3ccccc3)nc2N)cc1,71%
6,O=C(Nc1ccccc1)c1c(-c2ccc(Cl)cc2)cc(-c2ccccc2)nc1Nc1ccccc1,15%
7,O=C(Nc1ccccc1)c1c(-c2ccc(Cl)cc2)cc(-c2ccccc2)nc1Nc1ccc(Cl)cc1,53%
8,CN1C/C(=C\c2cccs2)C(=O)[C@@]2(C1)[C@H](c1cccs1)CN(C)[C@]21C(=O)N(C)c2ccccc21,89.4%
9,COc1ccc(Nc2nc(-c3ccccc3)cc(-c3ccc(Cl)cc3)c2C(=O)Nc2ccccc2)cc1,30%
10,Cc1ccc(NC(=O)c2c(-c3ccc(Cl)cc3)cc(-c3ccccc3)nc2Nc2ccc(Cl)cc2)cc1,58%
11,COc1ccc(Nc2nc(-c3ccccc3)cc(-c3ccc(Cl)cc3)c2C(=O)Nc2ccc(C)cc2)cc1,79%
12,COc1nc(-c2cccs2)cc2c1c(=O)oc1ccccc12,9.11%
13,Cn1c(S)n[n+]2c(N)c(C#N)c(-c3ccc(N4CCOCC4)cc3)c(C#N)c12,11.9%
14,CCn1c(S)n[n+]2c(N)c(C#N)c(-c3ccc(N4CCOCC4)cc3)c(C#N)c12,24.9%
15,COc1ccc(-c2c3c([nH]c(=S)c2C#N)-c2ccccc2SCC3)cc1,0.96%
16,O=C(Nc1ccc(Cl)c(Cl)c1)Nc1ccccc1SCCCSc1ccccc1NC(=O)Nc1ccc(Cl)c(Cl)c1,108%
